Measurements as given in ChEMBL document CHEMBL3853326, “Proteolytically Stable Foldamer Mimics of Host-Defense Peptides with Protective Activities in a Murine Model of Bacterial Infection” (J Med Chem, 2016).
≈ marks a conversion by molar mass, not a printed value. Calls of active or inactive are those of the source.

What was measured:
Bacillus anthracis [1] = assay: Bactericidal activity against encapsulated Bacillus anthracis 9602P assessed as reduction in colony forming units after 30 mins; assay type: functional; details: 0.5 h
Bacillus anthracis [2] = assay: Time required for 50 % bactericidal activity against germinating spore form of Bacillus anthracis 9602P at 20 ug/ml; assay type: functional
Bacillus anthracis [3] = assay: Time required for 50 % bactericidal activity against encapsulated Bacillus anthracis 9602P at 20 ug/ml; assay type: functional
Bacillus anthracis [4] = assay: Time required for 50 % bactericidal activity against nonencapsulated Bacillus anthracis 9602PR at 20 ug/ml; assay type: functional
Bacillus anthracis [5] = assay: Bactericidal activity against nonencapsulated Bacillus anthracis 9602PR assessed as reduction in colony forming units after 30 mins; assay type: functional; details: 0.5 h
Bacillus anthracis [6] = assay: Bactericidal activity against germinated spore form of Bacillus anthracis 9602P assessed as colony forming units after 30 mins; assay type: functional; details: 0.5 h
Bacillus anthracis [7] = assay: In vivo bactericidal activity against encapsulated Bacillus anthracis 9602P spores infected in mouse assessed as increase in time of survival at 20 ug/ml, administered intranasally for 15 mins to 48 hrs post infection measured for 15 days post dose; assay type: functional, organism-based
Bacillus anthracis [8] = assay: In vivo bactericidal activity against encapsulated Bacillus anthracis 9602P spores infected in mouse assessed as increase in time of survival at 20 ug/ml, sc administered for 15 mins to 48 hrs post infection measured for 15 days post dose; assay type: functional, organism-based
[9] = Stability assessed as Streptomyces griseus pronase E-mediated compound degradation up to 3 mins by HPLC analysis; assay type: ADME; details: 0.05 h
[10] = Stability assessed as trypsin (unknown origin)-mediated compound degradation up to 3 mins by HPLC analysis; assay type: ADME; details: human, 0.05 h
[11] = Stability assessed as chymotrypsin(unknown origin)-mediated compound degradation up to 3 mins by HPLC analysis; assay type: ADME; details: human, 0.05 h
[12] = Drug uptake in BALB/c mouse kidney cortex at 100 ug, iv after 4 hrs by avidin-peroxidase/HE staining based assay; assay type: ADME, organism-based; details: in vivo
[13] = Drug uptake in BALB/c mouse cortical convoluted tubule epithelial cells at 100 ug, iv after 4 hrs by avidin-peroxidase/HE staining based assay; assay type: ADME, organism-based, Epithelial cell; details: in vivo
[14] = Drug uptake in BALB/c mouse kidney deep medulla at 100 ug, iv after 4 hrs by avidin-peroxidase/HE staining based assay; assay type: ADME, organism-based; details: in vivo
[15] = Drug uptake in BALB/c mouse kupffer cells at 100 ug, iv after 4 hrs by avidin-peroxidase/HE staining based assay; assay type: ADME, organism-based; details: in vivo
[16] = Drug uptake in BALB/c mouse liver at 100 ug, iv after 4 hrs by avidin-peroxidase/HE staining based assay; assay type: ADME, organism-based; details: in vivo
Bacillus anthracis [17] = assay: Bactericidal activity against germinating spore form of Bacillus anthracis at 5 ug/ml; assay type: functional
[18] = Drug uptake in BALB/c mouse kidney deep medulla epithelial cells at 100 ug, iv after 4 hrs by avidin-peroxidase/HE staining based assay; assay type: ADME, organism-based, Epithelial cell; details: in vivo
[19] = Drug uptake in BALB/c mouse nasopharyngeal duct at 20 ug/ml, administered intranasally at 4 hrs post dose by high resolution beta radiometric imaging analysis; assay type: ADME; details: in vivo, inhaled_or_intranasal
Outline: (§1)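 BALB/c mice got 20 μg (5 μCi) tritiated compound intranasally. At 4, 30 and 48 h they were anaesthetised with halothane and frozen at −80 °C. Whole-body 20 μm sagittal cryosections were exposed 40 h on a high-resolution β-imager. Regional radioactivity was quantified as counts per mm2 per 40 h by image analysis.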

[20] = Selectivity ratio of LC50 for mouse RAW 264.7 cells to ratio of EC50 for germinating spore form of Bacillus anthracis 9602P; assay type: ADME; details: RAW264.7 cells, read-out: Selectivity Index
[21] = Drug excretion in BALB/c mouse urine at 20 ug/ml, administered intranasally after 6 hrs by high resolution beta radiometric imaging analysis; assay type: ADME; details: in vivo, inhaled_or_intranasal
[22] = Terminal half life in BALB/c mouse at 100ug, iv as bolus administration by liquid scintillation counting; assay type: ADME, organism-based; details: in vivo
Outline: (§2)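 Conscious BALB/c mice got one iv bolus of [3H]-labelled oligourea (0.5 × 10^6 cpm per 100 μg, 5.8 × 10−2 μmol) in PBS. Blood (10–20 μL) was drawn from the retro-orbital sinus at 0.6, 2, 3.5, 5.5, 8.7, 15 and 240 min and counted by liquid scintillation. PK was fitted by a two-compartment iv bolus model; n = 2 mice.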

[23] = Stability assessed as trypsin (unknown origin)-mediated compound degradation after 24 hrs by HPLC analysis; assay type: ADME; details: human
[24] = Tmax in BALB/c mouse at 100ug, iv as bolus administration by liquid scintillation counting; assay type: ADME, organism-based; details: in vivo; outline: as §2
[25] = Drug uptake in BALB/c mouse kidney cortex at 100 ug/ml, iv after 4 to 48 hrs by high resolution beta radiometric imaging analysis; assay type: ADME, organism-based; details: in vivo
Outline: (§3)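 BALB/c mice got 100 μg (5 μCi) tritiated compound iv in PBS. At 4, 30 and 48 h the mice were anaesthetised with halothane and frozen in isopentane/dry ice at −80 °C. Whole-body sagittal cryosections (20 μm, cut at −25 °C) were exposed 40 h on a β-imager. Counts per mm2 were read by image analysis, with a muscle-area detection threshold. Values are mean ± SD of 2–6 determinations.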

[26] = Stability assessed as chymotrypsin(unknown origin)-mediated compound degradation after 24 hrs by HPLC analysis; assay type: ADME; details: human
Bacillus anthracis [27] = assay: Time required for 50 % bactericidal activity against encapsulated Bacillus anthracis 9602P at 10 ug/ml; assay type: functional
Bacillus anthracis [28] = assay: Bactericidal activity against Bacillus anthracis 9602P non-germinated spores assessed as colony forming units at 10 ug/ml incubated for 30 mins followed by heating for 30 mins (reference value: 5.28 +/- 0.02 CFU); assay type: functional
[29] = Drug uptake in BALB/c mouse lungs at 20 ug/ml, administered intranasally up to 4 hrs by high resolution beta radiometric imaging analysis; assay type: ADME, Lung; details: in vivo, inhaled_or_intranasal; outline: as §1
[30] = Selectivity index, ratio of HD100 for sheep RBC to MIC for Escherichia coli ATCC 25922
Bacillus anthracis [31] = assay: Time required for 50 % bactericidal activity against nonencapsulated Bacillus anthracis 9602PR at 10 ug/ml; assay type: functional
[32] = Drug uptake in BALB/c mouse liver at 100 ug/ml, iv after 4 to 48 hrs by high resolution beta radiometric imaging analysis; assay type: ADME, organism-based; details: in vivo; outline: as §3
[33] = Ratio of drug level in liver to muscle in BALB/c mouse at 100 ug/ml, iv after 4 hrs by high resolution beta radiometric imaging analysis; assay type: ADME, organism-based; details: in vivo; outline: as §3
[34] = Ratio of drug level in kidney cortex to muscle in BALB/c mouse at 100 ug/ml, iv after 4 hrs by high resolution beta radiometric imaging analysis; assay type: ADME, organism-based; details: in vivo; outline: as §3
[35] = Drug uptake in BALB/c mouse kidney cortex at 20 ug/ml, administered intranasally after 4 to 48 hrs by high resolution beta radiometric imaging analysis relative to iv dosing; assay type: ADME, organism-based; details: in vivo, inhaled_or_intranasal; outline: as §1
[36] = Selectivity index, ratio of HD100 for sheep RBC to MIC for Staphylococcus aureus ATCC 25923
[37] = Drug uptake in BALB/c mouse kidney at 100ug, iv through bolus administration after 30 hrs by RP-HPLC analysis; assay type: ADME, organism-based; details: in vivo
Outline: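 Kidneys were taken 4 and 30 h after iv tritiated compound and homogenised in 1 N HCl. Homogenates were extracted with methanol/0.1% TFA (4:1), lyophilised 48 h and resuspended in water. Samples ran on C18 RP-HPLC with UV (224, 254 nm) and radioactivity detection. Elution was 10 min isocratic at 20% B, then 20–100% B over 15 min (B: acetonitrile, 0.1% TFA).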

[38] = Stability assessed as Streptomyces griseus pronase E-mediated compound degradation after 24 hrs by HPLC analysis; assay type: ADME
[39] = Plasma protein binding in CD1 mouse at 10 uM after 4 hrs by HPLC/MS/MS analysis; assay type: ADME, cell-free; details: read-out: PPB
Outline: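 Binding was measured by equilibrium dialysis against CD-1 mouse plasma.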

[40] = Cytotoxicity against mouse RAW264.7 cells assessed as reduction in cell viability after 4 hrs by MTT assay; assay type: toxicity; details: read-out: LC50
Outline: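 RAW 264.7 murine macrophages (2 × 10^5 cells per well) were incubated with increasing compound concentrations for 4 h. Viability was read by MTT assay. The dose causing 50% cell lethality was reported as mean ± SEM, n = 3.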

Bacillus anthracis [41] = assay: Time required for 50 % bactericidal activity against germinating spore form of Bacillus anthracis 9602P at 10 ug/ml; assay type: functional
[42] = Drug excretion in BALB/c mouse urinary bladder at 100ug, iv as bolus administration after 240 mins by liquid scintillation counting; assay type: ADME, organism-based; details: in vivo, 4 h; outline: as §2
Bacillus anthracis [43] = assay: Time required for 95 % bactericidal activity against encapsulated Bacillus anthracis 9602P at 10 ug/ml; assay type: functional
[44] = Primary phase half life in BALB/c mouse at 100ug, iv as bolus administration by liquid scintillation counting; assay type: ADME, organism-based; details: in vivo; outline: as §2

## CC(C)NC(=O)N[C@H](CNC(=O)N[C@@H](CCCCN)CNC(=O)N[C@H](CNC(=O)N[C@H](CCC(=O)N[C@@H](CCCCN)CNC(=O)N[C@H](CNC(=O)N[C@@H](CCCCN)CNC(=O)N[C@H](CCC(N)=O)C(C)C)Cc1c[nH]c2ccccc12)C(C)C)Cc1c[nH]c2ccccc12)C(C)C
Bacillus anthracis [1]
  EC50: 7 µg/mL (≈ 5.05 µM)
Bacillus anthracis [2]
  Time: 120 s
Bacillus anthracis [3]
  Time: 75 s
Bacillus anthracis [4]
  Time: 45 s
Bacillus anthracis [5]
  EC50: 8.5 µg/mL (≈ 6.13 µM)
Bacillus anthracis [6]
  EC50: 10 µg/mL (≈ 7.21 µM)

## CC(C)[C@@H](CCC(N)=O)NC(=O)NC[C@H](CCCCN)NC(=O)NC[C@H](Cc1c[nH]c2ccccc12)NC(=O)NC[C@H](CCCCN)NC(=O)NC[C@@H](NC(=O)NC[C@H](Cc1c[nH]c2ccccc12)NC(=O)NC[C@H](CCCCN)NC(=O)NC[C@@H](NC(=O)NCCSCC(=O)NCCNC(=O)CSCCNC(=O)N[C@H](CNC(=O)N[C@@H](CCCCN)CNC(=O)N[C@H](CNC(=O)N[C@H](CNC(=O)N[C@@H](CCCCN)CNC(=O)N[C@H](CNC(=O)N[C@@H](CCCCN)CNC(=O)N[C@H](CCC(N)=O)C(C)C)Cc1c[nH]c2ccccc12)C(C)C)Cc1c[nH]c2ccccc12)C(C)C)C(C)C)C(C)C
Bacillus anthracis [7]
  Activity: Active
Bacillus anthracis [1]
  EC50: 0.5 µg/mL (≈ 0.169 µM)
Bacillus anthracis [8]
  Activity: Active
Bacillus anthracis [6]
  EC50: 0.2 µg/mL (≈ 0.0678 µM)

## Ac-VKWVKWKV-NH2
[9]
  Stability: Unstable
[10]
  Stability: Unstable
[11]
  Stability: Unstable

## CC(C)[C@@H](CNC(=O)N[C@@H](CCCCN)CNC(=O)N[C@H](CNC(=O)N[C@H](CNC(=O)N[C@@H](CCCCN)CNC(=O)N[C@H](CNC(=O)N[C@@H](CCCCN)CNC(=O)N[C@H](CCC(N)=O)C(C)C)Cc1c[nH]c2ccccc12)C(C)C)Cc1c[nH]c2ccccc12)NC(=O)CCCC[C@@H]1SC[C@@H]2NC(=O)N[C@@H]21
[12]
  Drug uptake: Active
[13]
  Drug uptake: Active
[14]
  Drug uptake: Active
[15]
  Drug uptake: Active
[16]
  Drug uptake: Active
Bacillus anthracis [17]
  Activity: 64.8%
[18]
  Drug uptake: Active

## CC(C)NC(=O)N[C@H](CNC(=O)N[C@@H](CCCCN)CNC(=O)N[C@H](CNC(=O)N[C@H](CNC(=O)N[C@@H](CCCCN)CNC(=O)N[C@H](CNC(=O)N[C@@H](CCCCN)CNC(=O)N[C@H](CCC(N)=O)C(C)C)Cc1c[nH]c2ccccc12)C(C)C)Cc1c[nH]c2ccccc12)C(C)C
[19]
  Drug uptake: Active
[20]
  selectivity ratio: 9.5
[21]
  Drug excretion: 2%
[22]
  beta t1/2: 1.65 h
[23]
  Stability: Stable
[24]
  Tmax: <= 2 min
Bacillus anthracis [7]
  Activity: Active
[25]
  Drug uptake: Active
[26]
  Stability: Stable
Bacillus anthracis [1]
  EC50: 3.25 µg/mL (≈ 2.34 µM)
Bacillus anthracis [27]
  Time: 30 s
Bacillus anthracis [28]
  Activity: 5.26 CFU
[29]
  Drug uptake: Active
[30]
  Selectivity Index: 8
Bacillus anthracis [31]
  Time: 35 s
[32]
  Drug uptake: Active
[33]
  Ratio: 10
[34]
  Ratio: 10
[35]
  Drug uptake: 70%
[36]
  Selectivity Index: 8
Bacillus anthracis [8]
  Activity: Active
[37]
  Drug uptake: 89%
[38]
  Stability: Stable
[39]
  fraction unbound at 4 h, 10 µM: 0.01
[40]
  CC50 at 4 h: 31.1 µg/mL (≈ 22.4 µM)
Bacillus anthracis [41]
  Time: 60 s
[42]
  Drug excretion: 2%
Bacillus anthracis [5]
  EC50: 6 µg/mL (≈ 4.32 µM)
Bacillus anthracis [43]
  Time: <2 min
Bacillus anthracis [6]
  EC50: 3.3 µg/mL (≈ 2.38 µM)
[44]
  alphat1/2: 3 min
